# According to ChEMBL document CHEMBL1124262, “Cardiotonic agents. Synthesis and inotropic activity of a series of isoquinolin-3-ol derivatives” (J Med Chem, 1988):
# Columns and labels:
# [1] = test system: Canis familiaris; assay: Change in left ventricular pressure of anaesthetized, open chest dogs following 0.875 mg/kg i.v. administration.; assay type: functional, Canis lupus familiaris, Heart left ventricle; conditions: route intravenous
# Method in brief: (§1)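 Anesthetized open-chest dogs, one drug per animal. Compound is in DMF diluted to 10% in saline, or given as the HCl salt in saline. It is infused into the femoral vein by pump at 0.58-2.2 mL/min in 3-4 stepwise cumulative doses, each over 5 min after the prior peak. Readings are CF by right-ventricle strain gauge, dP/dtmax by Millar LV catheter, HR by cardiotachometer and MAP from femoral artery, as % change from predrug control.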
# [2] = test system: Canis familiaris; assay: 50% increase in contractile force in one to three anesthetized dogs administered intravenously; assay type: functional; conditions: Canis lupus familiaris, iv
# Method in brief: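 Anesthetized dogs (one to three). Compound is infused iv in three to four stepwise increasing doses, each over 5 min once the previous effect has peaked. Contractile force is recorded with a Walton Brodie strain gauge on the right ventricle. The dose (μg/kg) giving a 50% rise over control CF is read from the dose-response curve, graphically (n < 3) or by linear regression (n ≥ 3).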
# [3] = test system: Canis familiaris; assay: Change in heart rate of anaesthetized, open chest dogs following 0.875 mg/kg i.v. administration.; assay type: functional, Canis lupus familiaris; conditions: route intravenous; method in brief: as §1
# [4] = target: Phosphodiesterase 3 (Homo sapiens, UniProt Q14432+Q13370); assay: Inhibition of phosphodiesterase fraction III in anesthetized open chest dogs; assay type: functional, Canis lupus familiaris; conditions: target entry is the homologue from another species
# Method in brief: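 Enzyme is dog heart PDE-III, the third DEAE-cellulose fraction eluted at 800 mM sodium acetate. Compounds are tested at 0.01–1000 μM with 0.25 μM cAMP containing [³H]cAMP, in 0.05 M Tris-HCl pH 7.4 with 5 mM MgCl2. The reaction is stopped by heat, then snake venom converts product to adenosine. [³H]adenosine is counted by scintillation after Dowex separation. IC50 comes from ≥2 determinations, each in duplicate.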
# [5] = test system: Canis familiaris; assay: Percent change in mean arterial blood pressure (MAP) in anesthetized open chest dogs iv administration at 0.8750 mg/kg; assay type: functional, Canis lupus familiaris; conditions: dose 0.875 mg/kg; method in brief: as §1
# [6] = test system: Canis familiaris; assay: Change in heart contractile force of anaesthetized, open chest dogs following 0.875 mg/kg i.v. administration.; assay type: functional, Canis lupus familiaris; conditions: route intravenous; method in brief: as §1
# [7] = test system: Canis familiaris; assay: Percent change in heart rate (HR) in anesthetized open chest dogs after a iv dose of 1.875 mg/kg; assay type: functional, Canis lupus familiaris; method in brief: as §1
# [8] = test system: Canis familiaris; assay: Percent change in left ventricular pressure (dP/dtmax) in anesthetized dog after iv administration at 1.875 mg/kg; assay type: functional, Canis lupus familiaris, Heart left ventricle; method in brief: as §1
# [9] = test system: Canis familiaris; assay: Percent increase in contractile force (CF) in anesthetized open-chest dogs iv administration of 1.875 mg/kg; assay type: functional, Canis lupus familiaris
# Method in brief: (§2)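 Anesthetized open-chest dogs. After a right thoracotomy, contractile force was recorded by a Walton Brodie strain gauge sutured to the right ventricle at 100 g baseline tension. Compound was given iv by infusion pump into a femoral vein, one drug per animal, in three to four stepwise increasing doses. Each dose ran over 5 min, starting once the previous dose's effect peaked. Values are % increase over predrug control vs cumulative mg/kg dose.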
# [10] = test system: Canis familiaris; assay: Percent change in mean arterial blood pressure (MAP) in anesthetized open chest dogs iv administration at 1.875 mg/kg; assay type: functional, Canis lupus familiaris; method in brief: as §1
# [11] = test system: Canis familiaris; assay: Percent change in left ventricular pressure (dP/dtmax) in anesthetized dog after iv administration at 0.05 mg/kg; assay type: functional, Canis lupus familiaris, Heart left ventricle; method in brief: as §1
# [12] = test system: Canis familiaris; assay: Percent change in mean arterial blood pressure (MAP) in anesthetized open chest dogs iv administration at 0.050 mg/kg; assay type: functional, Canis lupus familiaris; conditions: dose 0.05 mg/kg; method in brief: as §1
# [13] = test system: Canis familiaris; assay: Percent change in heart rate (HR) in anesthetized open chest dogs after a iv dose of 0.05 mg/kg; assay type: functional, Canis lupus familiaris; method in brief: as §1
# [14] = test system: Canis familiaris; assay: Percent increase in contractile force (CF) in anesthetized open-chest dogs iv administration of 0.050 mg/kg; assay type: functional, Canis lupus familiaris; conditions: dose 0.05 mg/kg; method in brief: as §1
# [15] = test system: Canis familiaris; assay: Percent change in mean arterial blood pressure (MAP) in anesthetized open chest dogs iv administration at 0.875 mg/kg; assay type: functional, Canis lupus familiaris; method in brief: as §1
# [16] = test system: Canis familiaris; assay: Percent change in mean arterial blood pressure (MAP) in anesthetized open chest dogs iv administration at 0.025 mg/kg; assay type: functional, Canis lupus familiaris; method in brief: as §1
# [17] = test system: Canis familiaris; assay: Percent change in heart rate (HR) in anesthetized open chest dogs after a iv dose of 0.025 mg/kg; assay type: functional, Canis lupus familiaris; method in brief: as §1
# [18] = test system: Canis familiaris; assay: Percent increase in contractile force (CF) in anesthetized open-chest dogs iv administration of 0.025 mg/kg; assay type: functional, Canis lupus familiaris; method in brief: as §1
# [19] = test system: Canis familiaris; assay: Percent change in left ventricular pressure (dP/dtmax) in anesthetized dog after iv administration at 0.025 mg/kg; assay type: functional, Canis lupus familiaris, Heart left ventricle; method in brief: as §1
# [20] = test system: Canis familiaris; assay: Percent change in mean arterial blood pressure (MAP) in anesthetized open chest dogs iv administration at 1 mg/kg; assay type: functional, Canis lupus familiaris; method in brief: as §1
# [21] = test system: Canis familiaris; assay: Percent increase in left ventricular pressure (dP/dtmax) of anesthetized dog after id administration at 1 mg/kg; assay type: functional, Canis lupus familiaris, Heart left ventricle; conditions: route intraduodenal
# Method in brief: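 Anesthetized open-chest dogs. Left ventricular pressure was measured by Millar catheter and dP/dtmax derived. Compound was given as a 10-mL bolus into the duodenum through a catheter placed 2 cm distal to the pylorus via flank incision. Dissolved in DMF diluted to 10% in saline, or as HCl salt in saline. Response is % change over predrug control, monitored continuously.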
# [22] = test system: Canis familiaris; assay: Contractile force in anesthetized open chest dogs id administration at 1.00 mg/kg; assay type: functional, Canis lupus familiaris; conditions: route intraduodenal
# Method in brief: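 Anesthetized open-chest dogs. A 10-mL bolus is injected into the duodenum through a catheter placed 2 cm distal to the pylorus. Contractile force is measured with a Walton Brodie strain gauge sutured to the right ventricle, at a baseline tension of 100 g, and monitored continuously. Results are given as % increase from predrug control against cumulative dose.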
# [23] = test system: Canis familiaris; assay: Percent change in heart rate (HR) in anesthetized open chest dogs after a iv dose of 1 mg/kg; assay type: functional, Canis lupus familiaris; method in brief: as §1
# [24] = test system: Canis familiaris; assay: Percent increase in contractile force (CF) in anesthetized open-chest dogs iv administration of 0.375 mg/kg; assay type: functional, Canis lupus familiaris; method in brief: as §2
# [25] = test system: Canis familiaris; assay: Percent change in heart rate (HR) in anesthetized open chest dogs after a iv dose of 0.375 mg/kg; assay type: functional, Canis lupus familiaris; method in brief: as §1
# [26] = test system: Canis familiaris; assay: Percent change in left ventricular pressure (dP/dtmax) in anesthetized dog after iv administration at 0.375 mg/kg; assay type: functional, Canis lupus familiaris, Heart left ventricle; method in brief: as §1
# [27] = test system: Canis familiaris; assay: Percent change in mean arterial blood pressure (MAP) in anesthetized open chest dogs iv administration at 0.3750 mg/kg; assay type: functional, Canis lupus familiaris; conditions: dose 0.375 mg/kg; method in brief: as §1
# [28] = test system: Canis familiaris; assay: Percent change in heart rate (HR) in anesthetized open chest dogs after a iv dose of 1.75 mg/kg; assay type: functional, Canis lupus familiaris; method in brief: as §1
# [29] = test system: Canis familiaris; assay: Percent change in left ventricular pressure (dP/dtmax) in anesthetized dog after iv administration at 1.75 mg/kg; assay type: functional, Canis lupus familiaris, Heart left ventricle; method in brief: as §1
# [30] = test system: Canis familiaris; assay: Percent change in mean arterial blood pressure (MAP) in anesthetized open chest dogs iv administration at 1.75 mg/kg; assay type: functional, Canis lupus familiaris; method in brief: as §1
# [31] = test system: Canis familiaris; assay: Percent increase in contractile force (CF) in anesthetized open-chest dogs iv administration of 1.75 mg/kg; assay type: functional, Canis lupus familiaris; method in brief: as §2
SMILES,Increase [1] [%],Change [3] [%],Change [5] [%],Increase [6] [%],Change [7] [%],Increase [8] [%],Increase [9] [%],Change [10] [%],other results
Br.COc1cc2c(C)nc(O)c(Br)c2cc1OC,25,26,-40,128,,,,,ED50 [2]: 0.185 mg/kg; IC50 [4]: 10 µM
COc1cc2c(C)nc(O)c(Cl)c2cc1OC,88,29,1,89,,,,,ED50 [2]: 0.12 mg/kg; IC50 [4]: 62 µM
CCCCOc1cc2c(C)nc(O)cc2cc1OC,58,26,-18,182,,,,,ED50 [2]: 0.13 mg/kg; IC50 [4]: 37 µM
COc1cc2c(C)nc(O)c(CCC(=O)N(C)C)c2cc1OC,,,,,-2,-5,16,-14,
COc1ccc2c(C)nc(O)cc2c1OC,,,,28,3,13,,1,
CCc1nc(O)c(CCC(=O)OC)c2cc(OC)c(OC)cc12,33,10,-3,47,,,,,
CCCc1nc(O)c(CCC(=O)OC)c2cc(OC)c(OC)cc12,,2,,,,19,17,-4,
COc1cc2c(C)nc(O)c(C(C)C)c2cc1OC,,,,,,,,,ED50 [2]: 0.025 mg/kg; Increase [11]: 54%; IC50 [4]: 7 µM; Change [12]: -5%; Change [13]: 6%; Increase [14]: 76%
COc1cc2c(C)nc(O)c(CCC(N)=O)c2cc1OC,,,,,11,29,49,-9,
CCOc1cc2c(C)nc(O)c(CC)c2cc1OC,6,26,-46,118,,,,,ED50 [2]: 0.02 mg/kg; IC50 [4]: 2 µM
COc1cc2cc(O)nc(C)c2c(OC)c1OC,45,13,,76,,,,,Change [15]: -2%
CCOc1cc2c(C)nc(O)cc2cc1OC,88,22,,197,,,,,Change [15]: -10%
CCc1c(O)nc(C)c2cc(OC)c(OC)cc12,,,,,,,,,Change [16]: -12%; Change [17]: 13%; ED50 [2]: 0.012 mg/kg; Increase [18]: 143%; IC50 [4]: 2 µM; Increase [19]: 98%; Change [20]: -22%; Increase [21]: 92%; Increase [22]: 132%; Change [23]: 22%
COC(=O)Cc1c(O)nc(C)c2cc(OC)c(OC)cc12,28,6,-1,42,,,,,
CCOC(=O)CCc1c(O)nc(C)c2cc(OC)c(OC)cc12,20,8,-4,60,,,,,
COc1cc2c(C)nc(O)c(CC(C)C)c2cc1OC,,,,,10,25,39,-6,
COC(=O)Oc1cc2cc(OC)c(OC)cc2c(C)n1,,,,,,,,,Increase [24]: 119%; Change [25]: 19%; Increase [26]: 66%; Change [27]: -8%
COC(=O)CCc1c(O)ncc2cc(OC)c(OC)cc12,24,7,-4,53,,,,,

SMILES,Increase [1] [%],Change [3] [%],Change [5] [%],Increase [6] [%],Change [7] [%],Increase [8] [%],Increase [9] [%],Change [10] [%],other results
COc1ccc2cc(O)nc(C)c2c1OC,51,10,,62,,,,,Change [15]: -6%
COc1ccc2cc(O)nc(C)c2c1,87,19,-18,114,,,,,
COC(=O)c1c(O)nc(C)c2cc(OC)c(OC)cc12,,,,,6,19,39,-3,
Cc1nc(O)c(Cl)c2cc3c(cc12)OCO3,,,,,28,51,88,-22,
COC(=O)CCc1c(O)ncc2cc3c(cc12)OCO3,,,,,6,28,26,0,
COc1cc2cc(O)nc(C)c2cc1OC,,,,,,,,,Change [28]: 25%; Increase [29]: 55%; Change [30]: -32%; Increase [31]: 100%
CNC(=O)CCc1c(O)nc(C)c2cc(OC)c(OC)cc12,40,,,,7,,62,-5,
CCOc1cc2cnc(O)cc2cc1OC,,,,,7,32,34,0,
CNC(=O)c1c(O)nc(C)c2cc(OC)c(OC)cc12,,,,,0,17,2,4,
CCOc1cc2cc(O)nc(C)c2cc1OCC,42,15,-11,84,,,,,
COC(=O)CCc1c(O)nc(C)c2cc3c(cc12)OCO3,118,38,-21,131,,,,,
COc1cc2c(C)nc(O)c(CCC(=O)OC(C)C)c2cc1OC,,,,,3,15,22,-6,
COC(=O)CCc1c(O)nc(C)c2c(OC)c(OC)c(OC)cc12,20,8,-4,22,,,,,
COc1cc2c(C)nc(O)c(CCC(=O)O)c2cc1OC,,,,,5,42,75,-3,
COc1cc2c(C)nc(O)c(C3CCCC3)c2cc1OC,,,,,5,22,46,3,ED50 [2]: 1.88 mg/kg; IC50 [4]: 128 µM
COC(=O)CCc1c(O)nc(C(C)C)c2cc(OC)c(OC)cc12,,,,,7,17,15,3,
COc1ccc2[nH]c(=O)nc(C)c2c1OC [BEMARINONE],,,,,,,,,Increase [24]: 71%; Change [25]: 11%; Increase [26]: 30%; Change [27]: -6%
